From article PMC10448036 (International Journal for Parasitology: Drugs and Drug …, 2023)
Read-outs that look alike come from different tables or passages of the source. Marks after values point to notes of the source that are not given here.

Tests used:
[1] = tested on: Other genera (Trichostrongylus spp.; Teladorsagia spp. and Oesophagostomum spp.); assay: L3 from pooled faecal cultures, by genus; assay type: in vivo, lambs
Procedure, shortened: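 Naturally parasitized lambs (groups of 10) were dosed by weight on day 0 with two test compounds, alone or combined: the first at 5 mg/kg sc or 10 mg/kg oral, the second at 0.2 mg/kg sc or oral; untreated controls were kept. Rectal faeces were counted for epg by modified McMaster. Pooled group faecal cultures at days −1, 13, 22 and 28 gave L3 typed to genus. Genus efficacy = 100×(1−T/C) on arithmetic-mean epg partitioned by each genus's L3 proportion.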

Haemoncus spp. = assay: L3 from pooled faecal cultures, by genus; assay type: in vivo, lambs
[2] = ref Hennessy and Ali, 1997; cited from earlier work
[3] = tested on: Nematodirus spp., Oesphagostomum spp. and Trichuris ovis; assay: Adult nematode counts at necropsy; assay type: in vivo; conditions: 13 days post-treatment, sc and oral, lambs n = 2 per group
Procedure, shortened: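 Naturally parasitized lambs, ranked by epg and split into groups of 10, were dosed on day 0 by individual weight with two test compounds, alone or combined. The first was given at 5 mg/kg sc or 10 mg/kg oral, the second at 0.2 mg/kg sc or oral. An untreated control group was kept. At 13 and 28 days post-treatment, two random animals per group were killed by captive bolt and exsanguinated.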

H. contortus population = conditions: SUL experimental farm, ref Castells, personal communication; cited from earlier work
susceptible H. contortus = conditions: single dose, sheep, absence of resistance, cited from earlier work
plasma proteins = conditions: ref Mohammed Ali and Bogan, 1987; Hennessy, 1993; cited from earlier work
[4] = Adverse events / tolerability; assay type: in vivo; conditions: lambs, sc and oral treatments
[5] = Plasma disposition kinetics; assay type: in vivo, lambs; conditions: for AUC0-LOQ / AUC0-∞: closantel in plasma, lambs
[6] = tested on: multiple resistant gastrointestinal nematodes (mainly H. contortus); assay: Faecal egg count reduction test; assay type: in vivo, lambs; conditions: for Nematode egg counts (mean): arithmetic mean; for Efficacy (%) [CI] (FECRT): 95% CI, Coles et al. (1992) formula
[7] = tested on: gastrointestinal nematodes; conditions: cattle, ref Leathwick and Miller (2013), cited from earlier work
[8] = tested on: breast cancer resistance protein (BCRP); conditions: ref Pérez et al., 2009; cited from earlier work
[9] = most species, ref Zulalian et al., 1994; cited from earlier work
P-gp = conditions: ref Lespine et al., 2006; cited from earlier work
[10] = 22 days post-treatment, subcutaneous
[11] = 28 days post-treatment, subcutaneous
[12] = CLO co-administered with MXD by the sc route vs CLO alone, P < 0.05
[13] = CLO 10 mg/kg oral alone (CLOoral)
[14] = Day 2 post-treatment, oral (CLO 10 mg/kg, MXD 0.2 mg/kg)
[15] = Day 2 post-treatment, subcutaneous (CLO 5 mg/kg, MXD 0.2 mg/kg)
[16] = Day 6 post-treatment, oral (CLO 10 mg/kg, MXD 0.2 mg/kg)
[17] = Day 6 post-treatment, subcutaneous (CLO 5 mg/kg, MXD 0.2 mg/kg)
[18] = Day 10 post-treatment, oral (CLO 10 mg/kg, MXD 0.2 mg/kg)
[19] = Day 13 post-treatment, oral (CLO 10 mg/kg, MXD 0.2 mg/kg)
[20] = Day 13 post-treatment, subcutaneous (CLO 5 mg/kg, MXD 0.2 mg/kg)
[21] = Day 22 post-treatment, oral (CLO 10 mg/kg, MXD 0.2 mg/kg)
[22] = Day 22 post-treatment, subcutaneous (CLO 5 mg/kg, MXD 0.2 mg/kg)
[23] = Day 28 post-treatment, oral (CLO 10 mg/kg, MXD 0.2 mg/kg)
[24] = Day 28 post-treatment, subcutaneous (CLO 5 mg/kg, MXD 0.2 mg/kg)

Compound	Efficacy (%) ([1]; 22 days post-treatment, oral)	Efficacy (%) [1, 10] [%]	Efficacy (%) (Haemoncus spp.; 22 days post-treatment, oral)	Efficacy (%) (Haemoncus spp.; [10])	Efficacy (%) (Haemoncus spp.; 28 days post-treatment, oral)	Fate of Nematodirus spp., Oesphagostomum spp. and Trichuris ovis [3]	Efficacies of single dose (H. contortus population)	Adverse events [4]	Quantified in plasma up to ([5]; post oral treatment)	Quantified in plasma up to ([5]; post sc treatment)	Nematode egg counts (mean) [6, 14]	Nematode egg counts (mean) [6, 15]	Nematode egg counts (mean) [6, 16]	Nematode egg counts (mean) [6, 17]	Nematode egg counts (mean) [6, 18]	Efficacy (%) [CI] (FECRT) [6, 19]	Nematode egg counts (mean) [6, 19]	Efficacy (%) [CI] (FECRT) [6, 20]	Nematode egg counts (mean) [6, 20]	Efficacy (%) [CI] (FECRT) [6, 21]	also measured
Cc1cc(C(C#N)c2ccc(Cl)cc2)c(Cl)cc1NC(=O)c1cc(I)cc(I)c1O (centres unmarked) [CLO, closantel]	96	100	4	0	9	survive	above 85%	No adverse events were observed	up to 28 days	up to 28 days	630 ^b epg	790 ^b epg	550 ^b epg	530 ^b epg	770^c epg	84 [71–91] %	890 ^b epg	85 [72–92] %	830 ^b epg	83 [73–89] %	Efficacy (%) [1, 11]: 99%; Efficacy (%) (Haemoncus spp.; [11]): 1%; Biodegradation by the ruminal fluid [2]: not exposed to any significant biodegradation; Protection against reinfection up to (susceptible H. contortus; ref Hall et al., 1981): up to 28 days; Binding to plasma proteins (plasma proteins): > 99%; Longer MRT after co-administration [5, 12]: 42%; Longer T½el after co-administration [5, 12]: 39%; Plasma drug exposure (AUC0-LOQ) lower after oral than after sc treatment ([5]; CLO oral 10 mg/kg vs sc 5 mg/kg, P < 0.05): 34%; AUC0-LOQ ([5]; CLO 5 mg/kg sc alone (CLOSC)): 1570 ± 419^ab μg.d/mL; AUC0-∞ ([5]; CLO 5 mg/kg sc alone (CLOSC)): 2231 ± 662^ab μg.d/mL; AUC0-LOQ [5, 13]: 1042 ± 170^c μg.d/mL; AUC0-∞ [5, 13]: 1438 ± 367^b μg.d/mL; Efficacy (FECRT) ([6]; 13 days post-treatment, drug alone, over the sc and oral treatments): 84 to 85%; Nematode egg counts (mean) [6, 21]: 850 ^b epg; Efficacy (%) [CI] (FECRT) [6, 22]: 82 [67–91] %; Nematode egg counts (mean) [6, 22]: 863 ^b epg; Efficacy (%) [CI] (FECRT) [6, 23]: 66 [36–82] %; Nematode egg counts (mean) [6, 23]: 1350 epg; Efficacy (%) [CI] (FECRT) [6, 24]: 84 [57–94] %; Nematode egg counts (mean) [6, 24]: 650 epg
CO/N=C1\C[C@]2(C[C@@H]3C[C@@H](C/C=C(\C)C[C@@H](C)/C=C/C=C4\CO[C@@H]5[C@H](O)C(C)=C[C@@H](C(=O)O3)[C@]45O)O2)O[C@H](/C(C)=C/C(C)C)[C@H]1C [MXD, moxidectin]	0	0	100	100	100	efficiently eliminated	above 85%	No adverse events were observed	≤ 25 days	up to 28 days	240 ^ab epg	150 ^ab epg	340 ^ab epg	250^a epg	530 ^bc epg	80 [62–89] %	1140 ^b epg	92 [85–96] %	430 ^b epg	82 [53–93] %	Efficacy ([7]; oral treatment): 91.1%; Efficacy ([7]; sc injection): 55.5%; Efficacy (%) ([1]; 13 days post-treatment, oral): 0%; Efficacy (%) ([1]; 28 days post-treatment, oral): 0%; Interaction with BCRP [8]: identified as a BCRP substrate; Efficacy (%) (Haemoncus spp.; 13 days post-treatment, oral): 100%; Dose excreted unchanged in the faeces [9]: 90%; Protection against reinfection up to (susceptible H. contortus; ref Kerboeuf et al., 1995): ≤ 35 days; Interaction with mammalian P-gp (P-gp): much weaker compared with ivermectin; AUC0-LOQ after the oral treatment as share of that after the sc treatment ([5]; MXD 0.2 mg/kg oral vs sc): 33%; Nematode egg counts (mean) [6, 21]: 888 ^b epg; Efficacy (%) [CI] (FECRT) [6, 22]: 80 [61–90] %; Nematode egg counts (mean) [6, 22]: 975 ^b epg; Efficacy (%) [CI] (FECRT) [6, 23]: 61 [6–84] %; Nematode egg counts (mean) [6, 23]: 1525 epg; Efficacy (%) [CI] (FECRT) [6, 24]: 74 [38–89] %; Nematode egg counts (mean) [6, 24]: 1013 epg
